Test [1] concerns Mus musculus. Description: Antinociceptive activity in Albino mouse assessed as inhibition of acetic acid-induced abdominal constriction at 100 umol/kg, po treated 1 hr before acetic acid challenge relative to control. The conditions noted are these: Abdomen. The format is functional. The essentials:
(§1)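 Albino mice of both sexes (18–23 g), dosed orally as a suspension in 5% arabic gum in saline. Acetic acid given ip 1 h later. Constrictions counted for 20 min, starting 10 min after injection. Expressed as % inhibition versus vehicle controls. Dose–response over 0.3–100 µmol/kg. Mean ± SEM of n animals; one-way ANOVA, Dunnett, P<0.01.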

For another test, the species on record is Oryctolagus cuniculus. The experiment in a line: Inhibition of arachidonic acid-induced rabbit platelet aggregation by turbidimetric method. The test is classed as functional. The essentials: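 Rabbits (2.5–3.0 kg) bled from the central ear artery into 3.8% trisodium citrate (9:1). PRP was spun at 1800 rpm and PPP at 3600 rpm, 10 min each at room temperature. PRP was stirred at 900 rpm at 37 °C, with compound or 0.5% DMSO vehicle added 5 min before arachidonic acid (200 µM in methods; 100 µM elsewhere). Read-out was percent of AA aggregation.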

Test [2] concerns Mus musculus. Description: Antinociceptive activity in po treated Albino mouse assessed as inhibition of acetic acid-induced abdominal constriction treated 1 hr before acetic acid challenge. The test is classed as functional. The conditions noted are these: Abdomen. In a few lines:
as §1

Test [3] concerns Rattus norvegicus. Description: Antiinflammatory activity in Albino rat assessed as inhibition of carrageenan-induced paw edema at 10 umol/kg, ip. The test is classed as functional. The essentials:
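Albino rats of both sexes (150–200 g), dosed as a suspension in 1% tween 80 in saline. 1 h later, 1% carrageenan (0.1 mg/paw) into one hind paw subplantar, saline into the other. Paw volumes by plethysmometer at 3 h; edema is the difference between the paws. Expressed as % inhibition versus vehicle controls.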
On the technique in general: Carrageenan injected into the paw causes an acute inflammation.

Test [4] deals with Rattus norvegicus. Description: Analgesic activity in carrageenan-induced Wistar rat hyperalgesia model assessed as reduction in latency time at 100 umol/kg, ip treated 60 mins before carrageen challenge. The format is functional. Also on record: scale not given: the % may be the effect or the level left. The essentials: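 Wistar rats, dosed ip in 1% tween 80 in saline. Carrageenan 1 mg/paw intraplantar in left paw, saline in right, 100 µL each. Left-paw withdrawal latency on 51 ± 0.1 °C plate at 0, 30, 60, 120, 180, 240 min; cut-off 20 s. Hyperalgesia taken as latency at time 0 minus later latency. Mean ± SEM, n=8–10; one-way ANOVA, Dunnett.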

For test [5], the system named is Mus musculus. The experiment in a line: Antinociceptive activity in Albino swiss mouse assessed as inhibition of formalin induced pain at 100 umol/kg, ip treated 1 hr before formalin challenge. The test is classed as functional, organism-based. In a few lines:
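Albino Swiss mice of both sexes (18–25 g), fasted 8 h, dosed ip in 5% arabic gum. 60 min later, 20 µL of 2.5% formalin subplantar in one hind paw. Time spent licking or biting the paw scored at 0–5 min (neurogenic phase) and 15–30 min (inflammatory phase). Mean ± SEM, n=6–12; two-way ANOVA, Bonferroni.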

Test [6] deals with Mus musculus. Description: Analgesic activity in Swiss mouse assessed as response to thermal stimulation at 100 umol/kg, ip by Hot-plate test. The format is functional, organism-based. The essentials:
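Swiss mice of both sexes, fasted 8 h, water ad libitum; dosed ip in 1% tween in saline. Placed on plate at 55 ± 0.1 °C; paw licking or withdrawal timed. Two control readings 30 min apart set baseline latency; cut-off three times control mean. Latency recorded every 30 min after dosing for 150 min. Mean ± SEM, n=7.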

Test [7] concerns Rattus norvegicus. Description: Antiinflammatory activity in Albino rat assessed as inhibition of carrageenan-induced paw edema at 100 umol/kg, ip. Also on record: scale not given: the % may be the effect or the level left.

Calls of active or inactive are those of the source.

`Cc1nc2cc3c(cc2c(=O)n1/N=C/c1ccccn1)OCO3`: in the test with Mus musculus [1], the inhibition in vivo at 100 µmol/kg is 18.5%. Besides, the inhibition entry in the test listed under Oryctolagus cuniculus is “inactive”.

With `Cc1c(N(C)CS(=O)(=O)[O-])c(=O)n(-c2ccccc2)n1C.[Na+]` [DIPYRONE SODIUM], the ED50 in the test on Mus musculus [2] was found to be 144 µmol/kg. In the test on Mus musculus [1], the inhibition in vivo at 100 µmol/kg turned out to be 36%.

For the compound `Cc1nc2cc3c(cc2c(=O)n1/N=C/c1ccco1)OCO3`, the inhibition in vivo at 100 µmol/kg in the test with Mus musculus [1] is 16.9%. Moreover, the inhibition entry in the test listed under Oryctolagus cuniculus is “inactive”.

As for `Cc1nc2cc3c(cc2c(=O)n1/N=C/c1cccs1)OCO3`, in the test with Mus musculus [1], the inhibition in vivo at 100 µmol/kg worked out at 10.7%. Further, the inhibition result in the test filed under Oryctolagus cuniculus is “inactive”.

Regarding `Cc1nc2cc3c(cc2c(=O)n1/N=C/c1ccc(C(C)C)cc1)OCO3`, in the test with Mus musculus [1], the inhibition in vivo at 100 µmol/kg is 32.9%. Moreover, the inhibition result in the test filed under Oryctolagus cuniculus is “inactive”.

Take `C/C(=N\n1c(C)nc2cc3c(cc2c1=O)OCO3)c1cccs1`: the ED50 in the test with Mus musculus [2] (read-out: ED50) stood at 3.5 mg/kg. The inhibition result in the test on Rattus norvegicus [3] and in the test listed under Oryctolagus cuniculus was “inactive” each time. The Activity in the test with Rattus norvegicus [4] is on record as 50%. Further, the inhibition result in the test on Mus musculus [5] was “Active”. The inhibition in vivo at 100 µmol/kg with Mus musculus [1] was 45.3%. Also, in the test with Mus musculus [6], the outcome was inactive.

Take `COc1ccc2c(c1)c(CC(=O)O)c(C)n2C(=O)c1ccc(Cl)cc1` [INDOMETHACIN]: the Activity with Rattus norvegicus [7] was determined as 61%.

As to `Cc1nc2cc3c(cc2c(=O)n1/N=C/c1ccc(N(C)C)cc1)OCO3`, in the test on Mus musculus [2], the 50% effective dose (ED50) came out at 5.4 µmol/kg. Further, the inhibition entry in the test on Rattus norvegicus [3] and in the test listed under Oryctolagus cuniculus was “inactive” each time. Moreover, the Activity in the test with Rattus norvegicus [4] is 50%. Moreover, the inhibition entry in the test with Mus musculus [5] was “Active”. Moreover, in the test on Mus musculus [1], the inhibition in vivo at 100 µmol/kg stood at 43%. Moreover, the outcome with Mus musculus [6] was inactive.

As to `Cc1nc2cc3c(cc2c(=O)n1/N=C/c1ccsc1)OCO3`, the inhibition in vivo at 100 µmol/kg in the test with Mus musculus [1] came out at 34.7%. Moreover, in the test filed under Oryctolagus cuniculus, the inhibition entry was “inactive”.

`Cc1nc2cc3c(cc2c(=O)n1/N=C/c1cccnc1)OCO3`: the inhibition in vivo at 100 µmol/kg in the test on Mus musculus [1] worked out at 35.2%. In addition, the inhibition entry in the test listed under Oryctolagus cuniculus is “inactive”.

In the case of `Cc1nc2cc3c(cc2c(=O)n1/N=C/c1ccncc1)OCO3`, the inhibition in vivo at 100 µmol/kg in the test on Mus musculus [1] was 38.5%. Besides, the inhibition entry in the test filed under Oryctolagus cuniculus was “inactive”.

As for `Cc1nc2cc3c(cc2c(=O)n1/N=C/c1ccccc1)OCO3`, the inhibition in vivo at 100 µmol/kg with Mus musculus [1] is 17.6%. Further, the inhibition entry in the test listed under Oryctolagus cuniculus was “inactive”.

The term inhibition in vivo denotes the percentage by which the read-out fell short of the control. As usually defined, the ED50 is the dose at which the effect has come halfway, by size or by number of responders.

Source of the values: ChEMBL document CHEMBL1152567, “Synthesis and analgesic profile of conformationally constrained N-acylhydrazone analogues: discovery of novel N-arylideneamino quinazolin-4(3H)-one compounds derived from natural safrole” (2009).
